Measured values published in ChEMBL document CHEMBL3856206, “Nitroimidazole carboxamides as antiparasitic agents targeting Giardia lamblia, Entamoeba histolytica and Trichomonas vaginalis” (Eur J Med Chem, 2016).
One block for each compound: values may come before it. The source made the active and inactive calls. The calls are words filed in the database; no cut-off is given here.

Assays:
[1] = Selectivity index, ratio of CC50 for human HepG2 cells to EC50 for metronidazole sensitive Giardia lamblia WB trophozoites
[2] = Selectivity index, ratio of CC50 for HEK293 cells to EC50 for metronidazole sensitive Giardia lamblia WB trophozoites
Entamoeba histolytica [3] = assay: Potency index, ratio of metronidazole EC50 to compound EC50 for metronidazole sensitive Entamoeba histolytica HM-1:IMSS trophozoites; type: functional
Giardia intestinalis [4] = assay: Potency index, ratio of metronidazole EC50 to compound EC50 for metronidazole resistant Giardia lamblia 713M3 trophozoites; type: functional, Giardia duodenalis
[5] = Cytotoxicity against human HepG2 cells assessed as cell growth inhibition after 24 hrs by resazurin assay; type: toxicity, cell-based
Procedure, shortened: (§1)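 HEK293 (3000/well) and HepG2 (5000/well) cells cultured 24 h in DMEM with 10% FBS at 37 °C, 5% CO2. Compound dilution series added, top concentration 100 μM, 0.5% final DMSO, for 24 h. Then 5 μM resazurin added for 2 h at 37 °C. 1% Triton X-100 served as the lysis control.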

Entamoeba histolytica [6] = assay: Antiparasitic activity against metronidazole sensitive Entamoeba histolytica HM-1:IMSS trophozoites after 24 to 48 hrs under anaerobic conditions by Celltiter-Glo assay; type: functional
Procedure, shortened: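 Axenic log-phase trophozoites in TYI-S-33 with penicillin and streptomycin, 5000 parasites per well. Tested over a final 8-point three-fold series, 0.01–25 μM. Incubated 24–48 h at 37 °C in anaerobe gas pouches. Viable cells measured by ATP bioluminescence (CellTiter-Glo) in triplicate to give EC50.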

[7] = Antiparasitic activity against metronidazole sensitive Clostridium difficile 630 ATCC BAA-1382 after 24 hrs by broth microdilution method; type: functional, Clostridioides difficile 630; settings: Clostridioides difficile, ATCC BAA-1382, 24 h
Procedure, shortened: (§2)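 C. difficile 630 and NAP1/027 grown anaerobically overnight in BHIS at 37 °C, diluted 40-fold, grown ~4.5 h to mid-log (OD600 0.4–0.6). Final inoculum 5 × 10^5 CFU/mL in BHIS against two-fold dilutions, 64 to 0.03 μg/mL, 3% maximum DMSO, in pre-reduced plates (5% H2, 10% CO2, 85% N2). Incubated 24 h at 37 °C. MIC is the lowest concentration without visible growth. Median of replicates reported.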

[8] = Cytotoxicity against HEK293 cells assessed as cell growth inhibition after 24 hrs by resazurin assay; type: toxicity, cell-based; settings: human; procedure, shortened: as §1
Clostridioides difficile = assay: Antiparasitic activity against Clostridium difficile NAP1/027 ATCC BAA-1803 after 24 hrs by broth microdilution method; type: functional; settings: NAP1/027 ATCC BAA-1803, 24 h; procedure, shortened: as §2
[9] = Metabolic stability in human liver microsomes assessed as compound remaining at 5 uM after 2 hrs in presence of NADPH by LC/MS/MS analysis; type: ADME; settings: read-out: Stability
[10] = Protein binding in human plasma at 5 uM after 30 min by ultrafiltration method; type: ADME, cell-free; settings: 0.5 h
Giardia intestinalis [11] = assay: Antiparasitic activity against metronidazole sensitive Giardia lamblia WB trophozoites assessed as morphological alterations at 3 times EC50 after 48 hrs under anaerobic conditions by phase contrast microscopic analysis; type: functional; settings: Giardia duodenalis
Giardia intestinalis [12] = assay: Potency index, ratio of metronidazole EC50 to compound EC50 for metronidazole sensitive Giardia lamblia WB trophozoites; type: functional, Giardia duodenalis

SMILES: CNC(=O)c1ncc([N+](=O)[O-])[nH]1
- Ratio CC50/EC50 [1]: >10
- Ratio CC50/EC50 [2]: >10

SMILES: NC(=O)c1nc([N+](=O)[O-])cn1Cc1ccc(OC(F)(F)F)cc1
- Ratio CC50/EC50 [1]: >22
- Ratio CC50/EC50 [2]: >22

SMILES: Cn1c([N+](=O)[O-])cnc1C(=O)NC1CC1
- Ratio CC50/EC50 [1]: >29
- Ratio CC50/EC50 [2]: >29

SMILES: O=C(NC1CCCCC1)c1ncc([N+](=O)[O-])[nH]1
- Ratio CC50/EC50 [1]: >167
- Ratio EC50 (Entamoeba histolytica [3]): 2 - 3
- Ratio CC50/EC50 [2]: >167

SMILES: CC(NC(=O)c1ncc([N+](=O)[O-])n1C)c1ccc(F)cc1 (stereo unspecified)
- Ratio EC50 (Giardia intestinalis [4]): 3 - 12
- Ratio CC50/EC50 [1]: >34
- Ratio CC50/EC50 [2]: >34

SMILES: CNC(=O)c1nc([N+](=O)[O-])cn1Cc1ccc(OC(F)(F)F)cc1
- Ratio CC50/EC50 [1]: >29
- Ratio CC50/EC50 [2]: >29

SMILES: CCOC(=O)c1nc([N+](=O)[O-])cn1Cc1ccc(OC(F)(F)F)cc1
- Ratio CC50/EC50 [1]: >17
- Ratio CC50/EC50 [2]: >17

- MIC [7]: > 64 µg/mL
- MIC (Clostridioides difficile): > 64 µg/mL
SMILES: NC(=O)c1nc([N+](=O)[O-])cn1CC1CC1
- CC50 at 24 h [5]: > 100 µM
- EC50 (Entamoeba histolytica [6]; read-out: EC50): > 50 µM
- EC50 (Entamoeba histolytica [6]; read-out: pEC50 (converted)): > 50.1 µM
- CC50 at 24 h [8]: > 100 µM

- remaining at 2 h, 5 µM [9]: 100%
SMILES: Cc1ncc([N+](=O)[O-])n1CCO [METRONIDAZOLE]

- PPB [10]: > 99%
- remaining at 2 h, 5 µM [9]: 94%
SMILES: O=C(NCc1ccc(F)cc1)c1ncc([N+](=O)[O-])[nH]1
- Ratio CC50/EC50 [1]: >250
- Activity (Giardia intestinalis [11]): Active
- Ratio CC50/EC50 [2]: >250

SMILES: O=C(NCc1ccccn1)c1ncc([N+](=O)[O-])[nH]1
- Ratio CC50/EC50 [1]: >14
- Ratio CC50/EC50 [2]: >14

SMILES: O=C(NC1CC1)c1ncc([N+](=O)[O-])[nH]1
- Ratio CC50/EC50 [1]: >20
- Ratio CC50/EC50 [2]: >20

- remaining at 2 h, 5 µM [9]: 88%
SMILES: Cn1c([N+](=O)[O-])cnc1C(=O)NCc1ccc(F)cc1
- Ratio CC50/EC50 [1]: >29
- Ratio CC50/EC50 [2]: >29

SMILES: O=C(c1ncc([N+](=O)[O-])[nH]1)N1CCCC1
- Ratio CC50/EC50 [1]: >29
- Ratio CC50/EC50 [2]: >29

SMILES: CN(C)C(=O)c1ncc([N+](=O)[O-])n1C
- Ratio CC50/EC50 [1]: >42
- Ratio CC50/EC50 [2]: >42

SMILES: CN(CCO)C(=O)c1ncc([N+](=O)[O-])[nH]1
- Ratio CC50/EC50 [1]: >4
- Ratio CC50/EC50 [2]: >4

SMILES: CN(C)C(=O)c1nc([N+](=O)[O-])cn1Cc1ccc(OC(F)(F)F)cc1
- Ratio CC50/EC50 [1]: >37
- Ratio CC50/EC50 [2]: >37

SMILES: O=C(NO)c1nc([N+](=O)[O-])cn1Cc1ccc(OC(F)(F)F)cc1
- Ratio CC50/EC50 [1]: >20

SMILES: Cn1c([N+](=O)[O-])cnc1C(=O)NCc1ccccn1
- Ratio EC50 (Giardia intestinalis [4]): 3 - 12
- Ratio EC50 (Giardia intestinalis [12]): 4
- Ratio CC50/EC50 [1]: >63
- Ratio CC50/EC50 [2]: >63

SMILES: Cn1c([N+](=O)[O-])cnc1C(=O)N1CCCC1
- Ratio EC50 (Giardia intestinalis [4]): 3 - 12
- Ratio CC50/EC50 [1]: >34
- Ratio CC50/EC50 [2]: >34

SMILES: Cn1c([N+](=O)[O-])cnc1C(=O)NC1CCCCC1
- Ratio EC50 (Giardia intestinalis [4]): 3 - 12
- Ratio CC50/EC50 [1]: >20
- Ratio CC50/EC50 [2]: >20

SMILES: CN(C)C(=O)c1ncc([N+](=O)[O-])[nH]1
- Ratio CC50/EC50 [1]: >12
- Ratio EC50 (Entamoeba histolytica [3]): 2 - 3
- Ratio CC50/EC50 [2]: >12

SMILES: Cn1c([N+](=O)[O-])cnc1C(=O)N1CCOCC1
- Ratio EC50 (Giardia intestinalis [12]): 4
- Ratio CC50/EC50 [1]: >63
- remaining at 2 h, 5 µM [9]: 97%
- Ratio CC50/EC50 [2]: >63

SMILES: CC(NC(=O)c1ncc([N+](=O)[O-])[nH]1)c1ccc(F)cc1 (stereo unspecified)
- Ratio CC50/EC50 [1]: >250
- Ratio EC50 (Entamoeba histolytica [3]): 2 - 3
- Ratio CC50/EC50 [2]: >250

SMILES: NC(=O)c1nc([N+](=O)[O-])cn1Cc1cccc(OC(F)(F)F)c1
- Ratio CC50/EC50 [1]: >12
- Ratio CC50/EC50 [2]: >12

SMILES: NNC(=O)c1nc([N+](=O)[O-])cn1Cc1ccc(OC(F)(F)F)cc1
- Ratio CC50/EC50 [1]: >13
- Ratio CC50/EC50 [2]: >13

SMILES: Cc1ccc(CCNC(=O)c2ncc([N+](=O)[O-])n2C)cc1
- Ratio CC50/EC50 [1]: >36
- Ratio CC50/EC50 [2]: >36

- remaining at 2 h, 5 µM [9]: 100%
SMILES: O=C(c1ncc([N+](=O)[O-])[nH]1)N1CCOCC1
- Ratio CC50/EC50 [1]: >11
- Ratio CC50/EC50 [2]: >11

SMILES: O=C(NCc1ccc(OC(F)(F)F)cc1)c1ncc([N+](=O)[O-])[nH]1
- Ratio CC50/EC50 [2]: >500

SMILES: Cc1ccc(CCNC(=O)c2ncc([N+](=O)[O-])[nH]2)cc1
- Ratio CC50/EC50 [1]: >1000
- Ratio EC50 (Entamoeba histolytica [3]): 2 - 3
- Ratio CC50/EC50 [2]: >1000

SMILES: O=C(NCc1cccc(OC(F)(F)F)c1)c1ncc([N+](=O)[O-])[nH]1
- Ratio CC50/EC50 [1]: >500
- Ratio CC50/EC50 [2]: >500

SMILES: NC(=O)c1nc([N+](=O)[O-])cn1Cc1ccccn1
- Ratio CC50/EC50 [1]: >3.7
- Ratio CC50/EC50 [2]: >3.7
